This is an account of results in ChEMBL document CHEMBL1121508, “Synthesis of alpha-methylene-gamma-butyrolactones: a structure-activity relationship study of their allergenic power” (1980).

Each structure is given as a SMILES string.

Type in all cases: functional
For experiment [1], the species on record is Cavia porcellus. In words: Average skin reaction in guinea pig sensitized to alpha-methylene-gamma-butyrolactone. Summed up: (§1)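 Female guinea pigs (albino Hartley and Himalayan spotted Füllingsdorf), 300–500 g, sensitized by Klečak's method. The hapten was emulsified in Freund's complete adjuvant and injected intradermally into the shaved nuchal region on alternate days, five injections in all. Skin reactions at elicitation were scored up to 3 (erythema plus swelling well beyond the test area) and 4 (necrosis or ulceration). Irritation thresholds were first set on untreated animals by the same elicitation procedure.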

The species named for experiment [2] is Cavia porcellus. In words: Number guinea pigs sensitized to the sesquiterpene alantolactone (out of 7 guinea pigs). Note: test concentration or dose not given here. In short, it runs like this: as §1
The species entered for experiment [3] is Cavia porcellus. Nature of the experiment: Number of guinea pigs sensitized to the sesquiterpene isoalantolactone (out of 8 guinea pigs). Note: test concentration or dose not given here. Summed up: as §1
The species entered for experiment [4] is Cavia porcellus. In words: Average skin reaction in guinea pig sensitized to the sesquiterpene alantolactone. Summed up: as §1
Experiment [5] is filed under the species Cavia porcellus. Nature of the experiment: Average skin reaction in guinea pig sensitized to the sesquiterpene isoalantolactone. In short, it runs like this: as §1
The species named for experiment [6] is Cavia porcellus. In words: Number of guinea pigs sensitized to alpha-methylene-gamma-butyrolactone (out of 10 guinea pigs). Note: test concentration or dose not given here. In short, it runs like this:
as §1

Turning to `C=C1C(=O)OC(c2ccccc2)(c2ccccc2)C1C(=O)OCC` (stereo not given), the figures for the Average skin reaction in the experiment listed under Cavia porcellus [1], in the experiment listed under Cavia porcellus [4] and in the experiment filed under Cavia porcellus [5] were 0, 0.1 and 0, respectively. In addition, the figures for the No. of sensitive in the experiment filed under Cavia porcellus [2], in the experiment listed under Cavia porcellus [3] and in the experiment filed under Cavia porcellus [6] were 1, 0 and 0, respectively.
Consider `C=C1CC2(OC1=O)C1CCC(C1)C2(C)C` (stereo not given), for which the Average skin reaction was determined as 0 in the experiment filed under Cavia porcellus [1], 0.7 in the experiment listed under Cavia porcellus [4] and 1.1 in the experiment filed under Cavia porcellus [5]. The No. of sensitive is 7 in the experiment listed under Cavia porcellus [2], 8 in the experiment listed under Cavia porcellus [3] and 0 in the experiment filed under Cavia porcellus [6].
For `C=C1CC(CC)(CC)OC1=O`, the figures for the Average skin reaction in the experiment filed under Cavia porcellus [1], in the experiment listed under Cavia porcellus [4] and in the experiment filed under Cavia porcellus [5] were 0, 0.4 and 0.7, respectively. Further, the No. of sensitive in the experiment listed under Cavia porcellus [2] is given as 5; in the experiment filed under Cavia porcellus [3], 8; in the experiment filed under Cavia porcellus [6], 0.
Take `C=C1C(=O)OC2CC3(C)CCCC(=O)C3CC12` (stereo not given): the No. of sensitive in the experiment listed under Cavia porcellus [2] is listed as 7; in the experiment listed under Cavia porcellus [3], 8. Also, the Average skin reaction in the experiment filed under Cavia porcellus [4] and in the experiment listed under Cavia porcellus [5] was 0.9 in each case.
Turning to `C=C1CC2(CCCC3CCCCC32)OC1=O` (stereo not given), the Average skin reaction in the experiment listed under Cavia porcellus [1] was found to be 0; in the experiment filed under Cavia porcellus [4], 1.4; in the experiment filed under Cavia porcellus [5] it was 1.4. The No. of sensitive in the experiment listed under Cavia porcellus [2] was found to be 7; in the experiment listed under Cavia porcellus [3] it was 8; in the experiment filed under Cavia porcellus [6], 0.
As to `C=C1C(=O)OC2CC3(C)CCCC4(CO4)C3CC12` (stereo not given), the No. of sensitive in the experiment listed under Cavia porcellus [2] is 7; in the experiment filed under Cavia porcellus [3] it was 8. The results for the Average skin reaction in the experiment filed under Cavia porcellus [4] and in the experiment filed under Cavia porcellus [5] were 0.7 and 1, respectively.
With `C=C1CC2(CCC3(CC2)CC(=C)C(=O)O3)OC1=O` (stereo not given), the Average skin reaction in the experiment filed under Cavia porcellus [1] was 0; in the experiment filed under Cavia porcellus [4], 0; in the experiment filed under Cavia porcellus [5], 0.1. For the same molecule, the No. of sensitive came to 0 in the experiment filed under Cavia porcellus [2], 1 in the experiment listed under Cavia porcellus [3] and 0 in the experiment listed under Cavia porcellus [6].
As to `C=C1C(=O)OC2CCCCC12` (stereo not given), the Average skin reaction in the experiment listed under Cavia porcellus [1], in the experiment listed under Cavia porcellus [4] and in the experiment filed under Cavia porcellus [5] was 0.1 in each case. Moreover, the figures for the No. of sensitive in the experiment listed under Cavia porcellus [2], in the experiment filed under Cavia porcellus [3] and in the experiment listed under Cavia porcellus [6] were 1, 1 and 3, respectively.
On to `C=C1CC2(OC1=O)C1CC3CC(C1)CC2C3` (stereo not given), for which the values for the Average skin reaction in the experiment filed under Cavia porcellus [1], in the experiment filed under Cavia porcellus [4] and in the experiment listed under Cavia porcellus [5] were 0.1, 0.8 and 0.8, respectively. Also, the values for the No. of sensitive in the experiment filed under Cavia porcellus [2], in the experiment listed under Cavia porcellus [3] and in the experiment listed under Cavia porcellus [6] were 6, 8 and 2, respectively.
Take `C=C1CC2(CC[C@@]3(C)C(CC[C@H]4[C@@H]5CC[C@H](C(C)CCCC(C)C)[C@@]5(C)CC[C@@H]43)C2)OC1=O` (stereo not given in full): the Average skin reaction was 0 in the experiment listed under Cavia porcellus [1], 0.1 in the experiment listed under Cavia porcellus [4] and 0 in the experiment listed under Cavia porcellus [5]. Also, the No. of sensitive in the experiment listed under Cavia porcellus [2] came to 1; in the experiment listed under Cavia porcellus [3] it was 0; in the experiment filed under Cavia porcellus [6] it was 0.
Turning to `C=C1CC(C(C)(C)C)OC1=O` (stereo not given), the values for the Average skin reaction in the experiment listed under Cavia porcellus [1], in the experiment filed under Cavia porcellus [4] and in the experiment filed under Cavia porcellus [5] were 0.1, 0.3 and 0.5, respectively. Moreover, the No. of sensitive worked out at 3 in the experiment filed under Cavia porcellus [2], 5 in the experiment filed under Cavia porcellus [3] and 1 in the experiment filed under Cavia porcellus [6].
On to `C=C1C(=O)OC2C3CCC(C3)C12` (stereo not given), for which the Average skin reaction in the experiment listed under Cavia porcellus [1] is 0.1; in the experiment filed under Cavia porcellus [4], 0.9; in the experiment filed under Cavia porcellus [5], 1. The values for the No. of sensitive in the experiment filed under Cavia porcellus [2], in the experiment listed under Cavia porcellus [3] and in the experiment filed under Cavia porcellus [6] were 7, 8 and 2, respectively.
In the case of `C=C1CC(C)(CC(C)(C)C)OC1=O` (stereo not given), the Average skin reaction was 0.1 in the experiment listed under Cavia porcellus [1], 0.6 in the experiment filed under Cavia porcellus [4] and 0.8 in the experiment listed under Cavia porcellus [5]. Further, the No. of sensitive in the experiment listed under Cavia porcellus [2] is 6; in the experiment listed under Cavia porcellus [3] it was 7; in the experiment listed under Cavia porcellus [6], 2.
In the case of `C=C1CC2(CC3CC4(CC(=C)C(=O)O4)CC3C2)OC1=O` (stereo not given), the Average skin reaction in the experiment listed under Cavia porcellus [1] was 0; in the experiment listed under Cavia porcellus [4] it was 0.2; in the experiment filed under Cavia porcellus [5] it was 0.2. For the same molecule, the No. of sensitive turned out to be 2 in the experiment listed under Cavia porcellus [2], 3 in the experiment listed under Cavia porcellus [3] and 1 in the experiment filed under Cavia porcellus [6].
For the molecule `C=C1CC2(CCCCCCCCC2)OC1=O`, the Average skin reaction in the experiment filed under Cavia porcellus [1] was 0; in the experiment listed under Cavia porcellus [4] it was 1.1; in the experiment filed under Cavia porcellus [5], 0.9. For the same molecule, the values for the No. of sensitive in the experiment filed under Cavia porcellus [2], in the experiment listed under Cavia porcellus [3] and in the experiment filed under Cavia porcellus [6] were 7, 7 and 0, respectively.
`C=C1CC2(CCCCCC2)OC1=O`: the results for the Average skin reaction in the experiment listed under Cavia porcellus [1], in the experiment listed under Cavia porcellus [4] and in the experiment listed under Cavia porcellus [5] were 0.1, 1.1 and 1.2, respectively. Moreover, the No. of sensitive is listed as 7 in the experiment listed under Cavia porcellus [2], 8 in the experiment listed under Cavia porcellus [3] and 2 in the experiment listed under Cavia porcellus [6].
In the case of `C=C1CC(C)(CC)OC1=O` (stereo not given), the Average skin reaction in the experiment filed under Cavia porcellus [1] was determined as 0; in the experiment filed under Cavia porcellus [4] it was 0.4; in the experiment listed under Cavia porcellus [5], 0.4. Moreover, the No. of sensitive is given as 5 in the experiment listed under Cavia porcellus [2], 6 in the experiment filed under Cavia porcellus [3] and 0 in the experiment listed under Cavia porcellus [6].
Consider `C=C1CC(CC)OC1=O` (stereo not given), for which the Average skin reaction in the experiment listed under Cavia porcellus [1] amounted to 0. Moreover, the No. of sensitive in the experiment listed under Cavia porcellus [6] is 0.
Take `C=C1CC(C)OC1=O` (stereo not given): the Average skin reaction was 0.6 in the experiment filed under Cavia porcellus [1], 0 in the experiment filed under Cavia porcellus [4] and 0 in the experiment listed under Cavia porcellus [5]. The No. of sensitive in the experiment listed under Cavia porcellus [2] is 0; in the experiment filed under Cavia porcellus [3], 0; in the experiment filed under Cavia porcellus [6], 7.
As to `C=C1CC2(OC1=O)C(C)CCCC2C` (stereo not given), the Average skin reaction came out at 0 in the experiment listed under Cavia porcellus [1], 1 in the experiment listed under Cavia porcellus [4] and 1.7 in the experiment filed under Cavia porcellus [5]. In addition, the No. of sensitive in the experiment listed under Cavia porcellus [2] was 7; in the experiment filed under Cavia porcellus [3], 8; in the experiment listed under Cavia porcellus [6], 0.
Turning to `C=C1CC(C)(C)OC1=O`, the Average skin reaction in the experiment filed under Cavia porcellus [1] is 0.5; in the experiment listed under Cavia porcellus [4], 0; in the experiment listed under Cavia porcellus [5], 0. The No. of sensitive in the experiment listed under Cavia porcellus [2] is on record as 0; in the experiment listed under Cavia porcellus [3], 0; in the experiment filed under Cavia porcellus [6], 6.
For `C=C1C(=O)OC2CC3(C)CCCC(C)C3=CC12` (stereo not given), the figures for the Average skin reaction in the experiment filed under Cavia porcellus [1], in the experiment listed under Cavia porcellus [4] and in the experiment listed under Cavia porcellus [5] were 0, 3 and 2.1, respectively. Besides, the No. of sensitive in the experiment listed under Cavia porcellus [2] is on record as 7; in the experiment filed under Cavia porcellus [3] it was 8; in the experiment filed under Cavia porcellus [6] it was 0.
On to `C=C1CC2(CCCC2)OC1=O`, for which the Average skin reaction in the experiment filed under Cavia porcellus [1] was found to be 0; in the experiment filed under Cavia porcellus [4] it was 0.2; in the experiment filed under Cavia porcellus [5], 0.1. Also, the No. of sensitive was determined as 2 in the experiment filed under Cavia porcellus [2], 1 in the experiment listed under Cavia porcellus [3] and 0 in the experiment listed under Cavia porcellus [6].
Turning to `C=C1CC2(CCCCC2)OC1=O`, the Average skin reaction was 0.1 in the experiment listed under Cavia porcellus [1], 0.5 in the experiment listed under Cavia porcellus [4] and 0.8 in the experiment filed under Cavia porcellus [5]. Further, the No. of sensitive stood at 5 in the experiment listed under Cavia porcellus [2], 8 in the experiment filed under Cavia porcellus [3] and 2 in the experiment filed under Cavia porcellus [6].
For the molecule `C=C1CCOC1=O` [TULIPALINE A], the Average skin reaction in the experiment filed under Cavia porcellus [1] is given as 1.9; in the experiment listed under Cavia porcellus [4], 0.1. In addition, the No. of sensitive came out at 1 in the experiment listed under Cavia porcellus [2] and 10 in the experiment listed under Cavia porcellus [6].
